Data: paper PMC4586255 (DNA repair, 2010)
Numbering of substitutions follows the chain as printed. In names and notes the source's numbering stands.

B1: YFP-hEXO1-S702X: COOH-terminally truncated version of YFP-hEXO1, truncated from amino acid 702 (protein, UniProt Q9UQ84 1-701, looked up, fragment)
chain: MGIQGLLQFIKEASEPIHVRKYKGQVVAVDTYCWLHKGAIACAEKLAKGEPTDRYVGFCMKFVNMLLSHGIKPILVFDGCTLPSKKEVERSRRERRQANLLKGKQLLREGKVSEARECFTRSINITHAMAHKVIKAARSQGVDCLVAPYEADAQLAYLNKAGIVQAIITEDSDLLAFGCKKVILKMDQFGNGLEIDQARLGMCRQLGDVFTEEKFRYMCILSGCDYLSSLRGIGLAKACKVLRLANNPDIVKVIKKIGHYLKMNITVPEDYINGFIRANNTFLYQLVFDPIKRKLIPLNAYEDDVDPETLSYAGQYVDDSIALQIALGNKDINTFEQIDDYNPDTAMPAHSRSHSWDDKTCQKSANVSSIWHRNYSPRPESGTVSDAPQLKENPSTVGVERVISTKGLNLPRKSSIVKRPRSAELSEDDLLSQYSLSFTKKTKKNSSEGNKSLSFSEVFVPDLVNGPTNKKSVSTPPRTRNKFATFLQRKNEESGAVVVPGTRSRFFCSSDSTDCVSNKVSIQPLDETAVTDKENNLHESEYGDQEGKRLVDTDVARNSSDDIPNNHIPGDHIPDKATVFTDEESYSFESSKFTRTISPPTLGTLRSCFSWSGGLGDFSRTPSPSPSTALQQFRRKSDSPTSLPENNMSDVSQLKSEESSDDESHPLREEACSSQSQESGEFSLQSSNASKLSQCSSKDSD
modifications: N-terminal YFP tag
B2: hEXO1-Δ423–507: internal deletion variant (protein)
chain: MGIQGLLQFIKEASEPIHVRKYKGQVVAVDTYCWLHKGAIACAEKLAKGEPTDRYVGFCMKFVNMLLSHGIKPILVFDGCTLPSKKEVERSRRERRQANLLKGKQLLREGKVSEARECFTRSINITHAMAHKVIKAARSQGVDCLVAPYEADAQLAYLNKAGIVQAIITEDSDLLAFGCKKVILKMDQFGNGLEIDQARLGMCRQLGDVFTEEKFRYMCILSGCDYLSSLRGIGLAKACKVLRLANNPDIVKVIKKIGHYLKMNITVPEDYINGFIRANNTFLYQLVFDPIKRKLIPLNAYEDDVDPETLSYAGQYVDDSIALQIALGNKDINTFEQIDDYNPDTAMPAHSRSHSWDDKTCQKSANVSSIWHRNYSPRPESGTVSDAPQLKENPSTVGVERVISTKGLNLPRKSSIVKRPRSCSSDSTDCVSNKVSIQPLDETAVTDKENNLHESEYGDQEGKRLVDTDVARNSSDDIPNNHIPGDHIPDKATVFTDEESYSFESSKFTRTISPPTLGTLRSCFSWSGGLGDFSRTPSPSPSTALQQFRRKSDSPTSLPENNMSDVSQLKSEESSDDESHPLREEACSSQSQESGEFSLQSSNASKLSQCSSKDSDSEESDCNIKLLDSQSDQTSKLRLSHFSKKDTPLRNKVPGLYKSSSADSLSTTKIKPLGPARASGLSKKPASIQKRKHHNAENKPGLQIKLNELWKNFGFKKDSEKLPPCKKPLSPVRDNIQLTPEAEEDIFNKPECGRVQRAIFQ
modifications: 35S-cysteine label; left off: myc, C-terminal, state not stated | His6, C-terminal, state not stated
B3: YFP-hEXO1-F506A;F507A: MIP-box (putative PIP-box) substitution variant of YFP-hEXO1 (protein, UniProt Q9UQ84 1-846, looked up, variant F506A F507A)
Exonuclease 1: MGIQGLLQFIKEASEPIHVRKYKGQVVAVDTYCWLHKGAIACAEKLAKGEPTDRYVGFCMKFVNMLLSHGIKPILVFDGCTLPSKKEVERSRRERRQANLLKGKQLLREGKVSEARECFTRSINITHAMAHKVIKAARSQGVDCLVAPYEADAQLAYLNKAGIVQAIITEDSDLLAFGCKKVILKMDQFGNGLEIDQARLGMCRQLGDVFTEEKFRYMCILSGCDYLSSLRGIGLAKACKVLRLANNPDIVKVIKKIGHYLKMNITVPEDYINGFIRANNTFLYQLVFDPIKRKLIPLNAYEDDVDPETLSYAGQYVDDSIALQIALGNKDINTFEQIDDYNPDTAMPAHSRSHSWDDKTCQKSANVSSIWHRNYSPRPESGTVSDAPQLKENPSTVGVERVISTKGLNLPRKSSIVKRPRSAELSEDDLLSQYSLSFTKKTKKNSSEGNKSLSFSEVFVPDLVNGPTNKKSVSTPPRTRNKFATFLQRKNEESGAVVVPGTRSRAACSSDSTDCVSNKVSIQPLDETAVTDKENNLHESEYGDQEGKRLVDTDVARNSSDDIPNNHIPGDHIPDKATVFTDEESYSFESSKFTRTISPPTLGTLRSCFSWSGGLGDFSRTPSPSPSTALQQFRRKSDSPTSLPENNMSDVSQLKSEESSDDESHPLREEACSSQSQESGEFSLQSSNASKLSQCSSKDSDSEESDCNIKLLDSQSDQTSKLRLSHFSKKDTPLRNKVPGLYKSSSADSLSTTKIKPLGPARASGLSKKPASIQKRKHHNAENKPGLQIKLNELWKNFGFKKDSEKLPPCKKPLSPVRDNIQLTPEAEEDIFNKPECGRVQRAIFQ
modifications: N-terminal YFP tag
B4: hEXO1-K418A: NLS mutant (protein, UniProt Q9UQ84 1-846, looked up, variant K418A)
Exonuclease 1: B3 Exonuclease 1 with K418A, A506F, A507F
modifications: N-terminal YFP tag

Assays:
[1] = system: PCNA replication foci in NIH3T3 cells; type: cell-based, murine; settings: for Small foci (CFP-PCNA) / Large foci (CFP-PCNA) / Mid Foci (CFP-PCNA): CFP channel (CFP-PCNA) in cells co-expressing the hEXO1 protein, 50 co-transfected cells; for Small foci (CFP-PCNA): early S-phase foci; for Large foci (CFP-PCNA): late S-phase foci; for Mid Foci (CFP-PCNA): mid S-phase foci; for foci formation and co-localization with PCNA during S-phase: NIH3T3 cells co-transfected with CFP-PCNA, 24–48 h; for sub-cellular localization: NIH3T3 cells, confocal imaging
Summary of the method: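 Murine NIH3T3 cells were kept in DMEM with 10% FBS and penicillin/streptomycin at 37 °C, 10% CO₂. Cells (2*10⁵ per glass-bottom dish) were seeded 24 h before ExGen500 co-transfection with 3 μg total plasmid (CFP-PCNA plus YFP fusion). Confocal imaging at 24–48 h. Co-transfected cells were counted and binned by pattern, e.g. "no foci" (diffuse CFP-PCNA, diffuse nuclear YFP).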

hMLH1 [2] = experiment: Interaction of hEXO1 variants with hMLH1; type: binding, human; settings: GST-hMLH1 pull-down, 35S-labeled IVTT protein; Fig. S1
hMLH1 [3] = settings: MIP-box mutant; ref [52]; cited from earlier work
[4] = system: laser induced DNA double strand breaks in HeLa cells; type: cell-based; settings: laser irradiation
[5] = system: laser induced DNA double strand breaks in HeLa cells; settings: NLS mutant, ref [43]; cited from earlier work

| Molecule | Small foci (CFP-PCNA) [1] | Large foci (CFP-PCNA) [1] | Mid Foci (CFP-PCNA) [1] | foci formation and co-localization with PCNA during S-phase [1] | sub-cellular localization [1] | hMLH1 interaction (hMLH1 [2]) | effect of expression on S-phase distribution ([1]; NIH3T3 cells co-expressing CFP-PCNA) | influence of mutation on hEXO1 hMLH1 interaction (hMLH1 [3]) | nuclear translocation in response to laser induced DNA damage [4] | nuclear localization in untreated cells [5] |
| --- | --- | --- | --- | --- | --- | --- | --- | --- | --- | --- |
| B1 | 18% | 8% | 20% | none of the variant proteins were able to form foci or co-localize with PCNA during S-phase | strictly nuclear | sustain partial hMLH1 interaction | – | – | – | – |
| B2 | – | – | – | – | – | sustain partial hMLH1 interaction | – | – | – | – |
| B3 | 4% | 0% | 0% | unable to associate with PCNA in replication foci | higher degree of cytoplasmic distribution | – | only very few S-phase cells, co-expressing this variant and PCNA were observed | influence hEXO1 hMLH1 interactions | – | – |
| B4 | – | – | – | – | – | – | – | – | translocated from the cytoplasm into the nucleus in response to laser induced DNA damage | excluded from the nucleus in untreated cells |
